From ChEMBL document CHEMBL1671679, “Lack of pharmacokinetic interaction between amdoxovir and reduced- and standard-dose zidovudine in HIV-1-infected individuals” (Antimicrob Agents Chemother, 2010)

Columns and labels:
[1] = Tmax in HIV-1 infected patient at 500 mg, po bid on day 1 by LC-MS/MS analysis; type: ADME, organism-based; conditions: human, in vivo
Procedure, shortened: (§1)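 Treatment-naive Hispanic HIV-1-infected adults (≥5,000 RNA copies/ml, CD4 ≥200 cells/mm3). Blood drawn after first dose on day 1 (0–12 h) and after last dose on day 10 (0–48 h) into DCF-containing EDTA tubes to block ex vivo deamination, centrifuged, plasma stored −80°C. Methanol extraction with internal standard, LC-MS/MS (linear 2–3,000 ng ml−1 for AMDX and DXG). Noncompartmental analysis assuming extravascular input; geometric means reported.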

[2] = Cmax in HIV-1 infected patient at 500 mg, po bid on day 1 by LC-MS/MS analysis; type: ADME, organism-based; set-up: dose 500 mg, route oral; conditions: human, in vivo
Procedure, shortened: (§2)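 Untreated Hispanic HIV-1-infected adults (viral load ≥5,000 copies/ml, CD4 ≥200 cells/mm3). Blood was drawn into DCF-containing EDTA tubes on day 1 (0–12 h) and on day 10 (0–48 h post last dose), then stored at −80°C. Plasma was methanol-extracted with an internal standard and run by LC-MS/MS (2–3,000 ng/ml AMDX/DXG; 2–5,000 ng/ml ZDV). Noncompartmental analysis assumed extravascular input; τ = 12 h; geometric means reported; accumulation was taken as AUCτ day 10/day 1.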

[3] = Cmax in HIV-1 infected patient at 500 mg, po bid on day 10 coadministered with 300 mg, po bid zidovudine by LC-MS/MS analysis; type: ADME, organism-based; set-up: dose 500 mg, route oral; conditions: human, in vivo; procedure, shortened: as §2
[4] = Apparent oral clearance in HIV-1 infected patient at 500 mg, po bid on day 10 coadministered with 200 mg, po bid zidovudine by LC-MS/MS analysis; type: ADME, organism-based; conditions: human, in vivo; procedure, shortened: as §2
[5] = AUC (0 to 12 hrs) in HIV-1 infected patient at 500 mg, po bid on day 10 by LC-MS/MS analysis; type: ADME, organism-based; set-up: dose 500 mg, time < 12 hr, route oral; conditions: human, plasma; procedure, shortened: as §2
[6] = AUC (0 to 12 hrs) in HIV-1 infected patient at 500 mg, po bid on day 10 coadministered with 200 mg, po bid zidovudine by LC-MS/MS analysis; type: ADME, organism-based; set-up: dose 500 mg, time < 12 hr, route oral; conditions: human, plasma; procedure, shortened: as §2
[7] = AUC (0 to 12 hrs) in HIV-1 infected patient at 500 mg, po bid on day 10 coadministered with 300 mg, po bid zidovudine by LC-MS/MS analysis; type: ADME, organism-based; set-up: dose 500 mg, time < 12 hr, route oral; conditions: human, plasma; procedure, shortened: as §2
[8] = Tmax in HIV-1 infected patient at 500 mg, po bid on day 10 by LC-MS/MS analysis; type: ADME, organism-based; conditions: human, in vivo; procedure, shortened: as §1
[9] = test system: Homo sapiens; assay: Ratio of AUC (0 to 12 hrs) in HIV-1 infected patient at 500 mg, po bid on day 10 to AUC (0 to 12 hrs) in HIV-1 infected patient at 500 mg, po bid on day 1; type: ADME, organism-based; conditions: in vivo; procedure, shortened: as §2
[10] = test system: Homo sapiens; assay: Ratio of AUC (0 to 12 hrs) in HIV-1 infected patient at 500 mg, po bid on day 10 coadministered with 200 mg, po bid zidovudine to AUC (0 to 12 hrs) in HIV-1 infected patient at 500 mg, po bid on day 1 coadministered with 200 mg, po bid zidovudine; type: ADME, organism-based; conditions: in vivo; procedure, shortened: as §2
[11] = Half life in HIV-1 infected patient at 500 mg, po bid on day 10 coadministered with 300 mg, po bid zidovudine by LC-MS/MS analysis; type: ADME, organism-based; conditions: human, in vivo; procedure, shortened: as §2
[12] = Apparent oral clearance in HIV-1 infected patient at 500 mg, po bid on day 10 coadministered with 300 mg, po bid zidovudine by LC-MS/MS analysis; type: ADME, organism-based; conditions: human, in vivo; procedure, shortened: as §2
[13] = test system: Homo sapiens; assay: Tmax in HIV-1 infected patient assessed as beta-D-dioxolane guanosine level at 500 mg, po bid on day 1 by LC-MS/MS analysis; type: ADME, organism-based; conditions: in vivo; procedure, shortened: as §2
[14] = Half life in HIV-1 infected patient at 500 mg, po bid on day 1 by LC-MS/MS analysis; type: ADME, organism-based; conditions: human, in vivo; procedure, shortened: as §2
[15] = Cmax in HIV-1 infected patient at 500 mg, po bid on day 10 coadministered with 200 mg, po bid zidovudine by LC-MS/MS analysis; type: ADME, organism-based; set-up: dose 500 mg, route oral; conditions: human, in vivo; procedure, shortened: as §2
[16] = Apparent oral clearance in HIV-1 infected patient at 500 mg, po bid on day 10 by LC-MS/MS analysis; type: ADME, organism-based; conditions: human, in vivo; procedure, shortened: as §2
[17] = Tmax in HIV-1 infected patient at 500 mg, po bid on day 10 coadministered with 300 mg, po bid zidovudine by LC-MS/MS analysis; type: ADME, organism-based; conditions: human, in vivo; procedure, shortened: as §1
[18] = test system: Homo sapiens; assay: Ratio of AUC (0 to 12 hrs) in HIV-1 infected patient at 500 mg, po bid on day 10 coadministered with 300 mg, po bid zidovudine to AUC (0 to 12 hrs) in HIV-1 infected patient at 500 mg, po bid on day 1 coadministered with 300 mg, po bid zidovudine; type: ADME, organism-based; conditions: in vivo; procedure, shortened: as §2
[19] = Half life in HIV-1 infected patient at 500 mg, po bid on day 10 coadministered with 200 mg, po bid zidovudine by LC-MS/MS analysis; type: ADME, organism-based; conditions: human, in vivo; procedure, shortened: as §2
[20] = Tmax in HIV-1 infected patient at 500 mg, po bid on day 10 coadministered with 200 mg, po bid zidovudine by LC-MS/MS analysis; type: ADME, organism-based; conditions: human, in vivo; procedure, shortened: as §1
[21] = Half life in HIV-1 infected patient at 500 mg, po bid on day 10 by LC-MS/MS analysis; type: ADME, organism-based; conditions: human, in vivo; procedure, shortened: as §2
[22] = Cmax in HIV-1 infected patient at 500 mg, po bid on day 10 by LC-MS/MS analysis; type: ADME, organism-based; set-up: dose 500 mg, route oral; conditions: human, in vivo; procedure, shortened: as §2
[23] = test system: Homo sapiens; assay: Ratio of AUC (0 to 12 hrs) in HIV-1 infected patient at 300 mg, po bid on day 10 coadministered with 500 mg, po bid amdoxovir to AUC (0 to 12 hrs) in HIV-1 infected patient at 300 mg, po bid on day 1 coadministered with 500 mg, po bid amdoxovir; type: ADME, organism-based; conditions: in vivo
Procedure, shortened: (§3)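 Untreated Hispanic HIV-infected adults (VL ≥5,000 copies/ml, CD4 ≥200 cells/mm3) dosed orally b.i.d. Plasma sampled 0–12 h after first dose (day 1) and 0–48 h after last dose (day 10) into DCF-containing EDTA tubes, stored −80°C. ZDV measured by validated LC-MS/MS (linear 2–5,000 ng/ml). Noncompartmental analysis assuming extravascular input. Accumulation taken as AUCτ (τ = 12 h) day 10 / AUCτ day 1, as geometric means.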

[24] = Tmax in HIV-1 infected patient at 300 mg, po bid on day 10 coadministered with 500 mg, po bid amdoxovir by LC-MS/MS analysis; type: ADME, organism-based; conditions: human, in vivo
Procedure, shortened: (§4)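 Untreated Hispanic HIV-infected adults (VL ≥5,000 copies/ml, CD4 ≥200 cells/mm3) dosed orally b.i.d. for 10 days. Methanol extraction with internal standard, then LC-MS/MS for ZDV. Noncompartmental steady-state Tmax reported as geometric mean.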

[25] = Drug level in HIV-1 infected patient urine assessed as zidovudine-5-O-glucoronide level at 200 mg, po bid on day 10 coadministered with 500 mg, po bid amdoxovir by LC-MS/MS analysis; type: ADME, organism-based; conditions: human, in vivo
Procedure, shortened: (§5)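 At steady state (day 10), urine collected over one 12-h dose interval was analyzed by LC-MS/MS for AMDX, DXG, ZDV and ZDV-5′-O-glucuronide. Samples were diluted 100-fold, and the assay was linear from 1 to 500 μg/ml. Results are expressed as percentage of the dose recovered as each analyte (geometric means). Subjects were untreated HIV-1-infected adults.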

[26] = Tmax in HIV-1 infected patient on day 10 by LC-MS/MS analysis; type: ADME, organism-based; conditions: human, in vivo; procedure, shortened: as §4
[27] = Drug level in HIV-1 infected patient urine at 200 mg, po bid on day 10 coadministered with 500 mg, po bid amdoxovir by LC-MS/MS analysis; type: ADME, organism-based; conditions: human, read-out: Drug uptake; procedure, shortened: as §5
[28] = Apparent oral clearance in HIV-1 infected patient at 300 mg, po bid on day 10 coadministered with 500 mg, po bid amdoxovir by LC-MS/MS analysis; type: ADME, organism-based; conditions: human, in vivo; procedure, shortened: as §2
[29] = Half life in HIV-1 infected patient at 200 mg, po bid on day 10 coadministered with 500 mg, po bid amdoxovir by LC-MS/MS analysis; type: ADME, organism-based; conditions: human, in vivo; procedure, shortened: as §2
[30] = Drug level in HIV-1 infected patient urine on day 10 assessed as zidovudine-5-O-glucoronide level by LC-MS/MS analysis; type: ADME; conditions: human, in vivo; procedure, shortened: as §5
[31] = Apparent oral clearance in HIV-1 infected patient on day 10 by LC-MS/MS analysis; type: ADME, organism-based; conditions: human, in vivo; procedure, shortened: as §2
[32] = Half life in HIV-1 infected patient at 300 mg, po bid on day 10 coadministered with 500 mg, po bid amdoxovir by LC-MS/MS analysis; type: ADME, organism-based; conditions: human, in vivo; procedure, shortened: as §2
[33] = Half life in HIV-1 infected patient on day 10 by LC-MS/MS analysis; type: ADME, organism-based; conditions: human, in vivo; procedure, shortened: as §2
[34] = organism: Homo sapiens; assay: Ratio of AUC (0 to 12 hrs) in HIV-1 infected patient on day 10 to AUC ( 0 to 12 hrs) in HIV-1 infected patient on day 1; type: ADME, organism-based; conditions: in vivo; procedure, shortened: as §3
[35] = Drug level in HIV-1 infected patient urine assessed as zidovudine-5-O-glucoronide level at 300 mg, po bid on day 10 coadministered with 500 mg, po bid amdoxovir by LC-MS/MS analysis; type: ADME, organism-based; conditions: human, in vivo; procedure, shortened: as §5
[36] = Tmax in HIV-1 infected patient at 200 mg, po bid on day 10 coadministered with 500 mg, po bid amdoxovir by LC-MS/MS analysis; type: ADME, organism-based; conditions: human, in vivo; procedure, shortened: as §4
[37] = test system: Homo sapiens; assay: Ratio of AUC (0 to 12 hrs) in HIV-1 infected patient at 200 mg, po bid on day 10 coadministered with 500 mg, po bid amdoxovir to AUC (0 to 12 hrs) in HIV-1 infected patient at 200 mg, po bid on day 1 coadministered with 500 mg, po bid amdoxovir; type: ADME, organism-based; conditions: in vivo; procedure, shortened: as §3
[38] = Apparent oral clearance in HIV-1 infected patient at 200 mg, po bid on day 10 coadministered with 500 mg, po bid amdoxovir by LC-MS/MS analysis; type: ADME, organism-based; conditions: human, in vivo; procedure, shortened: as §2
[39] = Drug level in HIV-1 infected patient urine at 300 mg, po bid on day 10 coadministered with 500 mg, po bid amdoxovir by LC-MS/MS analysis; type: ADME, organism-based; conditions: human, read-out: Drug uptake; procedure, shortened: as §5
[40] = Drug level in HIV-1 infected patient urine on day 10 by LC-MS/MS analysis; type: ADME; conditions: human, read-out: Drug uptake; procedure, shortened: as §5

## Nc1nc(N)c2ncn([C@H]3CO[C@@H](CO)O3)c2n1 [AMDOXOVIR]
[1]
  Tmax: 1 h
[2]
  Cmax: 514 ng/mL
[3]
  Cmax: 714 ng/mL
[4]
  CL/F: 74.7 mL/min/kg
[5]
  AUC at 12 h: 1330 ng·h/mL
[6]
  AUC at 12 h: 1730 ng·h/mL
[7]
  AUC at 12 h: 2090 ng·h/mL
[8]
  Tmax: 2 h
[9]
  Ratio AUC: 0.95
[10]
  Ratio AUC: 0.99
[11]
  half-life: 1.1 h
[12]
  CL/F: 63.5 mL/min/kg
[13]
  Tmax: 1 h
[14]
  half-life: 1.3 h
[15]
  Cmax: 649 ng/mL
[16]
  CL/F: 91.5 mL/min/kg
[17]
  Tmax: 2.5 h
[18]
  Ratio AUC: 0.67
[19]
  half-life: 1.7 h
[20]
  Tmax: 2.5 h
[21]
  half-life: 1.4 h
[22]
  Cmax: 499 ng/mL

## Cc1cn([C@H]2C[C@H](N=[N+]=[N-])[C@@H](CO)O2)c(=O)[nH]c1=O [ZIDOVUDINE]
[23]
  Ratio AUC: 0.86
[24]
  Tmax: 0.5 h
[25]
  Drug uptake: 61.87%
[26]
  Tmax: 0.5 h
[27]
  dose excreted: 5.88%
[28]
  CL/F: 30 mL/min/kg
[29]
  half-life: 2.5 h
[30]
  Drug uptake: 61.15%
[31]
  CL/F: 23.2 mL/min/kg
[32]
  half-life: 2.4 h
[33]
  half-life: 2.2 h
[34]
  Ratio AUC: 1.21
[35]
  Drug uptake: 62.89%
[36]
  Tmax: 0.5 h
[37]
  Ratio AUC: 1.04
[38]
  CL/F: 39 mL/min/kg
[39]
  dose excreted: 6.74%
[40]
  dose excreted: 6.24%
